Measurements reported in ChEMBL document CHEMBL3425488, “Novel histone deacetylase inhibitors induce growth arrest, apoptosis, and differentiation in sarcoma cancer stem cells” (J Med Chem, 2015).
pIC50: −log10 of the molar value. Activity calls are given as the source filed them. No cut-off for these calls is given here.

What was measured:
[1] = target: Histone deacetylase 1 (Homo sapiens, UniProt Q13547); test: Inhibition of recombinant HDAC1 (unknown origin) by homogeneous fluorescence release assay
Chain of Histone deacetylase 1 (Q13547 whole entry): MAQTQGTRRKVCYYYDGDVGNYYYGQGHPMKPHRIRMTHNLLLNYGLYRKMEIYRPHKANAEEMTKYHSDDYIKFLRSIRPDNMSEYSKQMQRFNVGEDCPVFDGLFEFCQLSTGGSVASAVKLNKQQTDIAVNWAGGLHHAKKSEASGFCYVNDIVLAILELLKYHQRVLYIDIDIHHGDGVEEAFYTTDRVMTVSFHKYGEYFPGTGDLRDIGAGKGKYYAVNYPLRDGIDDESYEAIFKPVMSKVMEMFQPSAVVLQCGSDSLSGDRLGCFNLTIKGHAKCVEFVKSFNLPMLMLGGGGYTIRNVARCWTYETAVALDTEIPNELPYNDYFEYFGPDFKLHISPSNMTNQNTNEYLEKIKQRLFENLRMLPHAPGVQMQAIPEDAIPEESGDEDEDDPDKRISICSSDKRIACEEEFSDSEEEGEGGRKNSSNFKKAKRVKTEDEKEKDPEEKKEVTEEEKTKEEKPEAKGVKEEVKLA

[2] = target: T1, Protein deacetylase HDAC6 (Homo sapiens, UniProt Q9UBN7); test: Inhibition of recombinant HDAC6 (unknown origin) by homogeneous fluorescence release assay
T1 sequence (Q9UBN7 whole entry): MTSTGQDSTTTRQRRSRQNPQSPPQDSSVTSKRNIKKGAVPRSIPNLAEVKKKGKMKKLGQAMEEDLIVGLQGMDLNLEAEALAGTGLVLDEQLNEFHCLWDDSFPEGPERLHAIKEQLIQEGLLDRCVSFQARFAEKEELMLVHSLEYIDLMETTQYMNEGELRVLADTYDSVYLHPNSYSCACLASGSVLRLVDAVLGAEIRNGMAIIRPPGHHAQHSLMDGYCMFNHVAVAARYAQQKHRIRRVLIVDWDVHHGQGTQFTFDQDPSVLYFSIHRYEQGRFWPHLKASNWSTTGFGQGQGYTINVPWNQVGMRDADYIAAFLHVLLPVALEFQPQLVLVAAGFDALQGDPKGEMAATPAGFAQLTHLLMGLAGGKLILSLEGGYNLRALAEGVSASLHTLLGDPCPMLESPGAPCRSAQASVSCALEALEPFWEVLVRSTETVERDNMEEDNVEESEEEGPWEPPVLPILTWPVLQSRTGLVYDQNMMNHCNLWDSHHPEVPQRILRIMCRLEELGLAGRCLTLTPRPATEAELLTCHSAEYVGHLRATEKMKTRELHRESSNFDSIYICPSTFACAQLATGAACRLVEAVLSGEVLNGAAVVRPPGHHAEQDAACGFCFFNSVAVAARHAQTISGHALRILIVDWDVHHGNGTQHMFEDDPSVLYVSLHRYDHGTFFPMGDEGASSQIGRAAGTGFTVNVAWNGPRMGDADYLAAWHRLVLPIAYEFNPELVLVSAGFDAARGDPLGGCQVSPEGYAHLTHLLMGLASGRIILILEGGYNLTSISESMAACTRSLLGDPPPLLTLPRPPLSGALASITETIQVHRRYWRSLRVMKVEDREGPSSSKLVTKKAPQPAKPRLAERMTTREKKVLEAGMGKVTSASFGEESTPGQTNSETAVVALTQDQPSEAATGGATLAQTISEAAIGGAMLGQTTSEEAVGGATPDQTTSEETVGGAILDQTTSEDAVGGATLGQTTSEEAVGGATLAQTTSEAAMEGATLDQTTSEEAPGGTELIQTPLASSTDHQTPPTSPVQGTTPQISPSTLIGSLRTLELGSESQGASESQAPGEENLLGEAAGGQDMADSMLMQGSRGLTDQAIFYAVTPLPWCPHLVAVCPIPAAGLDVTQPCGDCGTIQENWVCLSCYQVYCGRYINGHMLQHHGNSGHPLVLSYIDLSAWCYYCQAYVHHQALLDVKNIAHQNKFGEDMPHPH

[3] = target: T2, Histone deacetylase 8 (Homo sapiens, UniProt Q9BY41); test: Inhibition of recombinant HDAC8 (unknown origin) by homogeneous fluorescence release assay
T2 sequence (Q9BY41 whole entry): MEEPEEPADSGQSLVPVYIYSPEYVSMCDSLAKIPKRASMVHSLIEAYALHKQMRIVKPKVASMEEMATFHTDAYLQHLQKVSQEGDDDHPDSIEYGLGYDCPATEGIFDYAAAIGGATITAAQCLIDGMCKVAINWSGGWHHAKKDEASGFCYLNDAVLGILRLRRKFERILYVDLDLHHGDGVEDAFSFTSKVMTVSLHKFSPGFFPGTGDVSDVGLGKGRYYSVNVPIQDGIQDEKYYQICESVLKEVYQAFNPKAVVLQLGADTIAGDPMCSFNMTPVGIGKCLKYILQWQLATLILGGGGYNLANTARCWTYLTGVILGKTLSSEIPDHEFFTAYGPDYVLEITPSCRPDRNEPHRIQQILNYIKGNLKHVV

[4] = target: T3, Histone deacetylase 11 (Homo sapiens, UniProt Q96DB2); test: Inhibition of recombinant HDAC11 (unknown origin) by homogeneous fluorescence release assay
T3 sequence (Q96DB2 whole entry): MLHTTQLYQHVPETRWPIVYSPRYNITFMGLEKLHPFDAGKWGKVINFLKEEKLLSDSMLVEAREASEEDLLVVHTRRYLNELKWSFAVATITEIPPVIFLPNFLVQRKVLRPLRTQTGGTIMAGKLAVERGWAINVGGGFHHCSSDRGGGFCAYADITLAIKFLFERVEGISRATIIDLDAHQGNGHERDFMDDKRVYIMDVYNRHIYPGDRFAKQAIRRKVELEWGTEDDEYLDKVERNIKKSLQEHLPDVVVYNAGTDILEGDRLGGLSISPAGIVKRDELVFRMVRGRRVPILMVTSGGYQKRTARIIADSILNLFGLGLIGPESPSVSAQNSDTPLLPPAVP

[5] = test system: MG-63; test: Induction of human MG63 cell differentiation assessed as increase in bone nodule formation at 0.025 to 0.5 uM after 14 days by Alizarin Red S staining-based spectrophotometric analysis relative to control; type: functional
Procedure, shortened: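 MG-63 sarcosphere-derived cells in mineralization medium (10 mM β-glycerophosphate, 10−8 M dexamethasone, ascorbic acid 2-phosphate) with continuous 0.025–0.5 μM exposure for 14 days. Fixed in 3.7% paraformaldehyde, then stained with 2% Alizarin Red S, pH 4.2, for 1 h. Dye eluted with 10% cetylpyridinium chloride and read at 570 nm. OD expressed relative to mineralization-medium control; triplicate.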

[6] = Cytotoxicity against human MG63 cells assessed as growth inhibition at 0.5 uM treated for 14 days measured on day 14 post last treatment by Alamar Blue assay; type: cell-based; conditions: mg-63, 336 h
Procedure, shortened: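 MG-63 sarcosphere-derived cells, 10000 seeded, grown in complete α-MEM to 70% confluence. Then kept in mineralization medium (10 mM β-glycerophosphate, 10−8 M dexamethasone, ascorbic acid 2-phosphate) with continuous compound exposure (0.025–0.5 μM) for 14 days. Viability then read by Alamar Blue.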

[7] = test system: MG-63; test: Induction of human MG63 cell differentiation assessed as increase in bone nodule formation after 14 days by Alizarin Red S staining-based spectrophotometric analysis; type: functional
Procedure, shortened: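 Cells from dissociated MG-63 sarcospheres were grown in α-MEM with 10% FBS until 70% confluent. They were then switched to mineralization medium (10 mM β-glycerophosphate, 10−8 M dexamethasone, […] ascorbic acid 2-phosphate) and exposed continuously to 0.025–0.5 μM compound for 14 days. After fixation, Alizarin Red S staining (pH 4.2) was eluted with 10% cetylpyridinium chloride and read at 570 nm. Values are OD relative to medium-alone control, in triplicate.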

Row | SMILES | pIC50 [1] | pIC50 [2] | pIC50 [3] | pIC50 [4] | Activity [5] | Activity [6] | Activity [7]
1 | O=C(/C=C/c1ccc(NC(=O)C(Cc2ccccc2)c2ccccc2)cn1)NO (configuration not stated) | 5.85 | 8.00 | 6.21 | 4.99 | inactive | Toxic | 
2 | O=C(CCCCSc1nc(-c2ccc(-c3ccccc3)cc2)cc(=O)[nH]1)NO |  |  |  |  |  |  | Dose-dependent effect
